Source: PubChem BioAssay
HNF4A DNA FP: change in binding of human HNF4 alpha to DNA | HNF4a-FITC DNA binding, fluorescence polarization, 1 h | AID 1224865 | P41235 | 360,000 compounds, 0.3% hits | activity change, % at 10 µM; in the data active = activity change above about 30%, passing the limit was not always enough
Target sequence (P41235 whole entry, looked up): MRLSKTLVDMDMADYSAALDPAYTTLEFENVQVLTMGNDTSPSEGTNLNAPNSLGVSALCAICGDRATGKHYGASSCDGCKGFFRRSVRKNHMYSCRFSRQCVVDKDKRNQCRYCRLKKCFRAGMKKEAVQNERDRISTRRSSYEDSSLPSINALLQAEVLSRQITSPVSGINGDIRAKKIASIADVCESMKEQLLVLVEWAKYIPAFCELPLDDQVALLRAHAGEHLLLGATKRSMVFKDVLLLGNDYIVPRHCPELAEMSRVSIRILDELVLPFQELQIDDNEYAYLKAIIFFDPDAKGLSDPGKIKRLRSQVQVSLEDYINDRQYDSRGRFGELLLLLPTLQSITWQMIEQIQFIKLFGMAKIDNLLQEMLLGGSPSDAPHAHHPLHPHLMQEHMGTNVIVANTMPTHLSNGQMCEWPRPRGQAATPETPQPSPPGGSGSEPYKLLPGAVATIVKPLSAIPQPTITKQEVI
NR1D1 modulator: modulators of human Rev-erb alpha DNA binding; P20393; Rev-erbα–FITC-DNA binding, fluorescence polarization, 90 min; activity, % at 10 µM; 370,000 compounds, 0.79% hits;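 active = activity above about 14%, limit read from the data; passing the limit was not always enough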
TPT1 inhibitor: blocks Candida albicans tRNA 2'-phosphotransferase; recombinant caTPT1, FP RNA substrate dephosphorylation; inhibition, % at 5 µM; 300,000 compounds, 0.81% hits;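 active = inhibition above the mean of all tested compounds plus 3 SD, set per screening campaign, cut at about 24% in these data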
CSN deneddyl inh: CSN deneddylation inhibition | Q92905 | 360,000 compounds, 0.38% hits | Purified CSN, SCF-Nedd8-OG deneddylation, fluorescence polarization | inhibition, % at 12.5 µM;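 active = pattern-corrected inhibition above about 35%, with an unprinted fluorescence ratio check between 0.5 and 1.5, limit read from the data, passing the limit was not always enough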
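Assay system: Purified human Csn5 enzyme expressed in HEK293T cells | Amount: Enzyme 0.24 nM | Measured by: Fluorescence polarization readout | Medium: Tris/NaCl/DTT buffer, pH 7.5 | Compound dosing: One concentration, 12.5 µM, 0.25% DMSO | Times: 90 min incubation of compound, enzyme and substrate at room temperature | Control set: no-enzyme wells high, enzyme-with-substrate wells low | Read-out: % inhibition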
caTPT1 confirm: confirmation of Candida albicans TPT1 inhibitors | shares compounds with TPT1 inhibitor | recombinant caTPT1, fluorescence polarization, RNase T1 coupled | inhibition, % at 5 µM | 2,400 compounds, 74% hits | AID 2149;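 active = inhibition above the primary screen limit, the mean inhibition of all tested compounds plus 3 SD, cut at about 25% in these data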
RNase T1 counter: RNase T1 inhibition in TPT1 counter-screen; shares compounds with TPT1 inhibitor; RNase T1 cleavage, fluorescence polarization, 1536-well; inhibition, % at 5 µM; 2,400 compounds, 83% hits; AID 2153;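 active = inhibition above the solvent-only control well mean plus 3 SD, limit set per screening run, cut at about 23% in these data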;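 note: inhibitors block cleavage so intact labeled substrate keeps polarization high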
Target sequence (P00651 whole entry, looked up): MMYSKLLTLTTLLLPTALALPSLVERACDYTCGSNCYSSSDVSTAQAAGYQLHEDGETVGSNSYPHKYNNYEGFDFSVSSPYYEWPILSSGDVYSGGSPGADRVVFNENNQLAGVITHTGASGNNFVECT
A number is an active result; - = inactive; . = no result given. Only some compounds are listed: those with a hit (about 1.7% of all), similar ones and a draw of the others.

SMILES | HNF4A DNA FP | NR1D1 modulator | TPT1 inhibitor | CSN deneddyl inh | caTPT1 confirm | RNase T1 counter
O=[N+]([O-])c1ccccc1/C=C/C1Nc2cccc3cccc(c23)N1 | . | - | . | . | . | .
O=C(O)c1ccc(-c2ccc(/C=c3/sc4nc5ccccc5n4c3=O)o2)cc1Cl | 57 | - | 49 | 107 | 120 | 122
COc1ccc(-[n+]2c(C)cc(/C=C3\Sc4ccccc4N3C)cc2C)cc1 | 49.6 | - | 90.5 | - | 123.1 | 128.0
Cc1ccc(Nc2c(-c3ccc(N4CCOCC4)cc3)nc3ncccn23)c(C)c1 | - | - | - | - | . | .
C[C@@H]1CN([C@H](C)CO)C(=O)c2cc(NC(=O)Nc3ccccc3)ccc2O[C@@H](C)CCCCO[C@H]1CN(C)S(=O)(=O)c1ccc(F)cc1 | . | - | . | . | . | .
CCNc1cc2n(c(=O)n1)CCc1cc(OC)c(OC)cc1-2 | - | - | - | - | . | .
C=NC(C(=O)N[C@H]1C(=O)N2C1SC(C)(C)C2C(=O)O)c1ccccc1 (some centres undefined) | . | - | . | . | . | .
CCCC[C@H]1C2CC(OC(=O)Nc3ccc(Cl)cc3)C(C2)[C@H]2CCCCN21 (some centres undefined) | . | - | . | . | . | .
Cc1cccc(/C=C/C(=O)c2cc(Br)ccc(=O)c2O)c1 | - | - | - | - | . | .
Nc1ccc(F)c(CN2CCN(c3ncc(Cc4ccccc4)cn3)CC2)c1 | . | - | . | . | . | .
CC(=O)O[C@H]1C=C[C@@H](NC(=O)OC(C)(C)C)C1 | . | - | . | . | . | .
CC(=O)c1sc(N/N=C\c2c(O)ccc3ccccc23)nc1C | 83 | - | 117 | - | 124 | 120
CCC(C)Nc1nc(-c2c[nH]c3ccccc23)cs1 (centres undefined) | - | - | 25 | - | - | 33
CCOC(=O)[C@@H]1CSCCS(=O)(=O)N1C(=O)[C@H](CCSC)NC(=O)OC(C)(C)C | . | - | . | . | . | .
CSCC[C@H](N)C(=O)O | . | - | . | . | . | .
CCOC(=O)c1ccc2c(c1)nc(SCC(=O)c1cc3ccccc3o1)n2CC | - | - | 33.1 | - | - | 24.3
COCCCn1c(=O)/c(=C\c2cccc(OC)c2OC)s/c1=C(/C#N)C(=O)Nc1ccc(C(=O)O)cc1 | - | - | 62 | - | 73 | 87
Cc1cccc(/N=C/c2sc3ccccc3c2O)n1 | - | - | 85 | - | 29 | 40
CSc1nsc(/C=C/Nc2ccc(C)c(C)c2)c1C#N | - | - | 34 | - | 66 | 85
O=C1c2ccccc2S(=O)(=O)c2cc(N3CCC(C(=O)N4CCCCC4)CC3)ccc21 | . | - | 58 | . | 78 | 88
Cc1ccc(C(C)C)c(OCC(O)CN2CCc3ccccc3C2)c1 (centres undefined) | - | - | - | - | . | .
CC(C)(C)c1ccc(C(=O)NNc2cc(N3CCCCC3)nc(N3CCCCC3)n2)cc1 | - | - | 45 | - | - | -
CCOC(=O)C(C)Sc1nc(-c2ccco2)cc(C(F)(F)F)c1C#N (centres undefined) | - | - | 26 | - | - | -
CCN1C(=O)/C(=C/C=C2/Sc3ccccc3N2CCO)SC1=S | 36 | - | 40 | - | 33 | 45
Cc1[nH]c2ccccc2c1/C=N/NC(=S)NC(C)C | - | - | 25 | - | 39 | 45
SMILES | HNF4A DNA FP | NR1D1 modulator | TPT1 inhibitor | CSN deneddyl inh | caTPT1 confirm | RNase T1 counter
COc1cc(/C=c2\sc3n(c2=O)CCCN=3)ccc1O | - | - | - | - | . | .
N#Cc1c(N)sc2c1CCN(CCc1ccccc1)C2 | - | - | 75 | - | 71 | 82
N#C/C(=C\c1ccc(O)c(O)c1)C(=O)Nc1ccccc1 | - | - | 33 | - | 40 | 48
Cc1ccc(NC(=O)c2noc3c2CCCCC3)cc1 | - | - | - | - | . | .
O=C(N/C=C/c1ccco1)OCc1ccccc1 | - | - | 31 | - | - | 31
CC1=C(C(=O)O)N2C(=O)[C@@H](NC(=O)[C@H](N)C3=CCC=CC3)[C@@H]2SC1 | . | - | . | . | . | .
CCN(CC)c1ccc(/C=N/NC(=O)c2cccc(S(=O)(=O)N3CCOCC3)c2)c(O)c1 | - | - | 41 | - | 58 | 67
CCOC(=O)c1nn(-c2ccc(OCC)cc2)c2nc(CC(C)C)c(C#N)c(=O)n12 | - | - | - | - | . | .
C#CCOCCOCCOCCNc1nc(N2CCN(C(=O)[C@H]([C@@H](C)CC)n3cc(CCCCN)nn3)CC2)nc(N2CCN(C(=O)[C@H](Cc3ccc(O)cc3)n3cc(CCO)nn3)CC2)n1 | . | - | . | . | . | .
COc1ccc(S[C@]2(C(=O)N3CCN(c4ncccn4)CC3)CC(=O)N(P(=O)(OC)OC)[C@@H]2c2ccc(OC)cc2)cc1 | . | - | . | . | . | .
CCC(Oc1ccccc1)C(=O)Nc1ccc(-c2nnc(-c3ccco3)o2)cc1 (centres undefined) | - | - | 71 | - | - | -
N#Cc1c(C(F)(F)F)cc(-c2ccccc2)nc1SCc1nc(N)nc(N2CCOCC2)n1 | - | - | 46 | 60 | 56 | 60
O=C(O)C1=C(CSc2nnnn2CS(=O)(=O)O)CS[C@@H]2[C@@H](NC(=O)[C@H](O)c3ccccc3)C(=O)N12 | . | - | . | . | . | .
COC(=O)Cn1cnc2sc3c(c2c1=O)CCCC3 | - | - | - | - | . | .
Cc1cc(C(=O)OCC(=O)c2ccc(Br)s2)c(C)o1 | . | . | 30.3 | . | - | -
O=C(NCCc1ccccc1)O[C@H]1CC[C@@]23CCCN2C(=O)CCC[C@H]3C1 | . | - | . | . | . | .
COC(=O)C1=C(C)N(Cc2ccccc2C(F)(F)F)C(=NCc2ccccc2C(F)(F)F)NC1c1cccc(C(F)(F)F)c1 (centres undefined) | . | - | . | . | . | .
O=[N+]([O-])c1ccc(N/N=C\c2cccn2-c2ccccc2)nc1 | - | - | 88 | - | 78 | 90
Cc1ccccc1C(=O)NC1CCCCN(Cc2cccc(F)c2)C1=O (centres undefined) | . | - | . | . | . | .
CC(C)(C)C(=O)Nc1sc2c(c1C#N)CCN(Cc1ccccc1)C2 | - | - | 39 | - | 62 | 67
COC(=O)c1cc2c(c3c4cc(OC)ccc4n(S(=O)(=O)c4ccc(F)cc4)c13)C(=O)N(Cc1ccccc1)C2 | . | - | . | . | . | .
Cn1nnnc1SCC1=C(C(=O)O)N2C(=O)[C@H](NC(=O)C(OC=O)c3ccccc3)C2SC1 (some centres undefined) | . | - | . | . | . | .
O=C(/C=C/c1cccs1)c1cc(Cl)ccc1O | - | - | - | - | . | .
CCCCN1CC(N2CCCC2)CS1(=O)=O (centres undefined) | . | - | . | . | . | .
CC(C)c1ccc(C2C3CSCC=C3C(C#N)=C(N)C2(C#N)C#N)cc1 (centres undefined) | . | . | 36 | . | 38 | 48
COC(=O)c1ccc(C=NNC(=O)c2cc(-c3ccc(C)c(C)c3)n[nH]2)cc1 | . | - | . | . | . | .
COc1cc(/C=C(\C#N)c2nc(-c3cc4ccccc4oc3=O)cs2)ccc1O | - | - | 38 | - | 52 | 58
O=C(CSc1nnc(-c2cccnc2)n1-c1ccc(Cl)cc1)c1ccc2ccccc2c1 | . | - | . | . | . | .
O=C(C1=C(O)C(=O)N(CCN2CCOCC2)C1c1cccs1)c1cc2ccccc2o1 (centres undefined) | - | - | 55 | - | - | -
